Source: ChEMBL document CHEMBL1146211, “Conformationally constrained analogues of diacylglycerol (DAG). 28. DAG-dioxolanones reveal a new additional interaction site in the C1b domain of PKC delta” (J Med Chem, 2007)
pKd, pKi: −log10 of the molar value. The source made the active and inactive calls. The calls are words filed in the database; no cut-off is given here.

Tests used:
[1] = target: T1, Protein kinase C delta type (Mus musculus, UniProt P28867); assay: Displacement of [3H]PDBu from mouse wild type C1b domain of PKCdelta expressed in Escherichia coli
T1 sequence (P28867 whole entry, the tested form may be a part): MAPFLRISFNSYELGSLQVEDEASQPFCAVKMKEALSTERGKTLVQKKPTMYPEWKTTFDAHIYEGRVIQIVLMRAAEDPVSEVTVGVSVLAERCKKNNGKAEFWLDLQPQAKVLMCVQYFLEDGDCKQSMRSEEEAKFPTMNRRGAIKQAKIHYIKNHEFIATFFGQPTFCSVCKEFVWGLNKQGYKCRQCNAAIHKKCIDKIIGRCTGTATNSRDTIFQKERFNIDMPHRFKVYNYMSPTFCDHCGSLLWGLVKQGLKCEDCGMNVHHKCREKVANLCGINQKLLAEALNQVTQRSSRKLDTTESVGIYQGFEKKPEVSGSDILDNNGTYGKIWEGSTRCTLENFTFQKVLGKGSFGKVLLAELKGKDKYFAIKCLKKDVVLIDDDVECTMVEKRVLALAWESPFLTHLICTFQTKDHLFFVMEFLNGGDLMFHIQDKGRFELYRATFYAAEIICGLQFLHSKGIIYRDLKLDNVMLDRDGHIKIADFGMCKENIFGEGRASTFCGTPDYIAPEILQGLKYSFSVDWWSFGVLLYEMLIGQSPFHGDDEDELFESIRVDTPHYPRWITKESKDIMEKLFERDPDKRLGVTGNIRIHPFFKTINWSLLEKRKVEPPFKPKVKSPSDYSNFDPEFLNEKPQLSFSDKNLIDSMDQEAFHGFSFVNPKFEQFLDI
Outline: (§1)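 Competitive displacement of [3H]PDBu from GST-tagged C1 domains of PKCδ (expressed in E. coli, IPTG-induced, spin-purified, stored in 30% glycerol at -70 °C). 18 °C for 10 min, PEG precipitation on ice, scintillation counting of pellet and supernatant. Ki from the lab's standard method. Three independent experiments.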

[2] = target: Protein kinase C delta type (Mus musculus, UniProt P28867, Q257E); assay: Displacement of [3H]PDBu from mouse PKCdelta C1b Q27E mutant expressed in Escherichia coli; outline: as §1
Chain of Protein kinase C delta type (Mus musculus, UniProt P28867, Q257E) (P28867 whole entry Q257E): as the sequence (P28867 whole entry, the tested form may be a part) above, with Q257E counted along it

[3] = target: T1, Protein kinase C delta type; assay: Binding affinity to mouse PKC delta C1a Q27E mutant expressed in Escherichia coli; outline: as §1
[4] = target: T1, Protein kinase C delta type; assay: Binding affinity to mouse wild-type PKCdelta C1a expressed in Escherichia coli; outline: as §1
[5] = target: Protein kinase C delta type (Mus musculus) (UniProt P28867); assay: Effect on membrane translocation of wildype full length PKCdelta-GFP in CHOK1 cells at 20 uM within 5 mins; format: functional, cell-based; conditions: CHO-K1
Chain of Protein kinase C delta type (Mus musculus) (P28867 whole entry, looked up, the tested form may be a part): as the sequence (P28867 whole entry, the tested form may be a part) above
Outline: (§2)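 CHO-K1 cells grown at 37 °C, 5% CO2 in F-12 with 10% FBS and penicillin/streptomycin, transfected with GFP-fused PKCδ (wild type or Q257E); imaged 24 h later. Live confocal time series (488 nm excitation, 522/32 emission) in a perfusion chamber at 37 °C after ligand addition (test compound 20 µM; PMA 1 µM). Plasma- and internal-membrane GFP redistribution assessed visually.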

[6] = target: Protein kinase C delta type (Mus musculus) (UniProt P28867); assay: Effect on membrane translocation of PKCdelta-GFP Q257E mutant in CHOK1 cells at 20 uM after 1 hr; format: functional, cell-based; conditions: CHO-K1; outline: as §2
[7] = target: Protein kinase C delta type (Mus musculus) (UniProt P28867); assay: Ratio of Ki for mouse PKCdelta C1b Q27E mutant to Ki for mouse wild type C1b domain of PKCdelta
[8] = target: Protein kinase C alpha type (Mus musculus, UniProt P20444); assay: Displacement of [3H]PDBu from mouse recombinant PKCalpha expressed in Escherichia coli
Outline: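 Recombinant full-length mouse PKCα, partially purified, is tested for competitive displacement of [3H]PDBu with phosphatidylserine (100 µg/mL), 4 mg/mL bovine IgG and 50 mM Tris-HCl pH 7.4. Incubation is 37 °C for 5 min, followed by polyethylene glycol precipitation on ice and scintillation counting of bound and free label. Ki is calculated by the lab's standard method, averaged over three independent experiments.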

| SMILES | pKi [1] | pKi [2] | pKd [3] | pKd [4] | pKi [3] | Activity [5] | pKi [4] | Activity [6] | Ratio Ki [7] | pKi [8] |
| --- | --- | --- | --- | --- | --- | --- | --- | --- | --- | --- |
| CCCC(=O)O[C@@H]1[C@@H](C)[C@@]2(O)[C@@H](C=C(CO)C[C@]3(O)C(=O)C(C)=C[C@@H]23)[C@@H]2C(C)(C)[C@]12OC(=O)CCC | 9.48 | 8.21 | 6.42 | 8.69 |  |  |  |  |  |  |
| CC(C)CC(C/C=C1/OC(CO)(COC(=O)C(C)(C)C)OC1=O)CC(C)C (centres undefined) | 9.09 | 5.60 |  |  | 5.80 | Active | 8.37 | inactive | 3070 |  |
| CC(C)CC(=O)OCC1(CO)C/C(=C/CC(CC(C)C)CC(C)C)C(=O)O1 (centres undefined) | 9.02 | 7.28 |  |  |  |  |  |  | 55 | 8.46 |
| CC(C)CC(C/C=C1/CC(CO)(COC(=O)C(C)(C)C)OC1=O)CC(C)C (centres undefined) | 8.94 | 7.35 |  |  | 6.32 |  | 8.92 |  | 39 | 8.54 |
| CC(C)CC(=O)OCC1(CO)OC(=O)/C(=C\CC(CC(C)C)CC(C)C)O1 (centres undefined) | 8.55 | 5.46 |  |  |  |  |  |  | 1230 | 7.70 |
| CC(C)CC=C1OC(CO)(COC(=O)CC(CC(C)C)CC(C)C)OC1=O (centres undefined) |  |  |  |  |  |  |  |  |  | 8.24 |
| CC(C)CC(CC=C1OC(CO)(COC(=O)C(C)(C)C)OC1=O)CC(C)C (centres undefined) |  |  |  |  |  |  |  |  |  | 8.19 |
| CC(C)C/C=C1/CC(CO)(COC(=O)CC(CC(C)C)CC(C)C)OC1=O (centres undefined) | 8.67 | 7.13 |  |  |  |  |  |  | 35 | 8.51 |
| CC(C)C/C=C1/OC(CO)(COC(=O)CC(CC(C)C)CC(C)C)OC1=O (centres undefined) | 9.05 | 5.76 |  |  |  |  |  |  | 1910 |  |
